Measurements: ChEMBL document CHEMBL5032505, “Design, Synthesis, and Activity Evaluation of Stereoconfigured Tartarate Derivatives as Potential Anti-inflammatory Agents In Vitro and In Vivo” (J Med Chem, 2021)
Activity calls are given as the source filed them. The rule behind the calls is not given here.

Columns and labels:
[1] = target: T1, Prostaglandin G/H synthase 1 (Ovis aries, UniProt P05979); experiment: Inhibition of ovine COX-1 using arachidonic acid as substrate preincubated for 10 mins followed by substrate addition and measured after 2 mins by EIA
T1 sequence (P05979 whole entry): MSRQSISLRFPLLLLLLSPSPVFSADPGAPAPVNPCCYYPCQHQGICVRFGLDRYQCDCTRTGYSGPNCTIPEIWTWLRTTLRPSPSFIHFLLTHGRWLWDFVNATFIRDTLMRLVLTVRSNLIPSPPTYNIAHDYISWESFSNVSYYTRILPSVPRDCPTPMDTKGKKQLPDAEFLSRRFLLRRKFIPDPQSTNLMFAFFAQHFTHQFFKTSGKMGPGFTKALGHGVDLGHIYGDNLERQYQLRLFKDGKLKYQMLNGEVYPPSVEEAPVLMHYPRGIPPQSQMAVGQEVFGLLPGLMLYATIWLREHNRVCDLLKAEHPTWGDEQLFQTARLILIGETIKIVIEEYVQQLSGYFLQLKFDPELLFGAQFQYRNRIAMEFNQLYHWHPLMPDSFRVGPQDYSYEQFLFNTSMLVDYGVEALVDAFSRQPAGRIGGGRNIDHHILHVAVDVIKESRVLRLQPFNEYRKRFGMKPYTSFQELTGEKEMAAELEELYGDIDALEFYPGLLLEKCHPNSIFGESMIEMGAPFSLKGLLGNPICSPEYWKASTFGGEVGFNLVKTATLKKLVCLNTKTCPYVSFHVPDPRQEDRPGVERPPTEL
Procedure, shortened: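 COX-1 EIA run at 10⁻⁴–10⁻⁸ M in triplicate. Enzyme with heme in reaction buffer plus inhibitor, incubated 10 min at 37 °C. Boiled (3 min) enzyme served as background. Prostaglandin output quantified to give IC50.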

Mus musculus [2] = experiment: Analgesic activity in Swiss albino mouse assessed as inhibition of acetic acid-induced writhing at 5 mg/kg, ip administered 30 mins prior to acetic acid challenge and measured after 30 mins relative to control; type: functional
Procedure, shortened: (§1)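 Mice pretreated i.p. with indomethacin (10 mg/kg) or test compound (5 mg/kg) 30 min before 0.6% v/v acetic acid injection. Control group also received acetic acid. Animals placed in a transparent box and abdominal writhings counted for 30 min. Six animals per group, one-way ANOVA with Tukey's test, mean ± SEM.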

[3] = Inhibition of soybean LOX using arachidonic acid as substrate incubated for 5 mins; parameters: species or system Glycine max
Procedure, shortened: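 Soybean lipoxygenase in assay buffer, compounds at 10⁻⁴–10⁻⁸ M from DMSO stocks, triplicate. Reaction started with arachidonic acid and shaken 5 min. Chromogen added, shaken 5 min more, absorbance read at 490 nm. Blanks were buffer + AA. % inhibition computed with chromogen extinction coefficient 9.47 mM⁻¹.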

Mus musculus [4] = experiment: Antiinflammatory activity in Swiss albino mouse model of carrageenan-induced paw edema assessed as reduction in paw thickness at 5 mg/kg, administered 30 mins prior to carrageenan challenge and measured upto 360 mins relative to control; type: functional; parameters: scale not given: the % may be the effect or the level left; settings: time 390 min, 6.5 h
Procedure, shortened: (§2)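 100 μL freshly prepared 1% carrageenan injected into the subplantar hind paw, with indomethacin (10 mg/kg) or test compound given 30 min before. Dose–response arm used 0.5, 2.5, 5, 10, 20 mg/kg. Six animals per group. Paw thickness (mm) read at 15, 30, 60, 120, 180, 240, 300, 360 min. Result expressed as % decrease versus control.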

Mus musculus [5] = experiment: Antiinflammatory activity in Swiss albino mouse model of carrageenan-induced paw edema assessed as reduction in paw thickness at 10 mg/kg, administered 30 mins prior to carrageenan challenge and measured upto 360 mins; type: functional; parameters: scale not given: the % may be the effect or the level left; settings: time 390 min, 6.5 h; procedure, shortened: as §2
[6] = target: Prostaglandin G/H synthase 1 (Homo sapiens) (UniProt P23219); experiment: Inhibition of COX1 in human whole blood assessed as reduction in calcium ionophore-stimulated TXB2 production by ELISA; type: tissue-based
Sequence of Prostaglandin G/H synthase 1 (Homo sapiens) (P23219 whole entry): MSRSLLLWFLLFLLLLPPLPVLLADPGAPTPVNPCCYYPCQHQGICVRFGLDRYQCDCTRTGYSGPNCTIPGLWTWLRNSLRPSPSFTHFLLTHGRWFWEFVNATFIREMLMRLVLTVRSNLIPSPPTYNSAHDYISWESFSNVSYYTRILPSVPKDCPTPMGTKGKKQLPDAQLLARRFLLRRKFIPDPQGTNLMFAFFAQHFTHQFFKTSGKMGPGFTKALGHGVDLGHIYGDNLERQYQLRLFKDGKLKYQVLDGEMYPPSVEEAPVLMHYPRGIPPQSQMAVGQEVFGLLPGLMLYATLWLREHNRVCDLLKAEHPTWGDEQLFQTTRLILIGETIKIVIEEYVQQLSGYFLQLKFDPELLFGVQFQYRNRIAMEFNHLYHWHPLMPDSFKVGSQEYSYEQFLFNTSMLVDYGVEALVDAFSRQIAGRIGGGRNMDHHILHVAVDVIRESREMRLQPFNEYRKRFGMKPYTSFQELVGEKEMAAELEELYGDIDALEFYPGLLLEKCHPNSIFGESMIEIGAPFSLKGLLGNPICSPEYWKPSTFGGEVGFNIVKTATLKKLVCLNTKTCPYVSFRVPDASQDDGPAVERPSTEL

Mus musculus [7] = experiment: Analgesic activity in Swiss albino mouse assessed as inhibition of acetic acid-induced writhing at 10 mg/kg, ip administered 30 mins prior to acetic acid challenge and measured after 30 mins relative to control; type: functional; parameters: scale not given: the % may be the effect or the level left; settings: time 60 min, 1 h; procedure, shortened: as §1

Row | SMILES | IC50 [1] | IC50 [3] | also measured
1 | CCOC(=O)Cn1nncc1CO[C@@H](C(=O)OCC)[C@@H](OCc1cnnn1CC(=O)OCC)C(=O)OCC | 60 µM | 0.3 µM | Activity (Mus musculus [2]; time 60.0 min): Active
2 | CCOC(=O)[C@H](OCc1cnnn1[C@@H](Cc1ccccc1)C(=O)OC)[C@@H](OCc1cnnn1[C@@H](Cc1ccccc1)C(=O)OC)C(=O)OCC | 90 µM | 0.09 µM | –
3 | CCOC(=O)[C@H](OCc1cnnn1[C@@H](CO)C(=O)OC)[C@@H](OCc1cnnn1[C@@H](CO)C(=O)OC)C(=O)OCC | 54 µM | 1.3 µM | Activity (Mus musculus [2]; time 60.0 min): Active
4 | COC(=O)[C@H](Cc1ccc(O)cc1)n1nncc1COc1ccc2ccccc2c1-c1c(OCc2cnnn2[C@@H](Cc2ccc(O)cc2)C(=O)OC)ccc2ccccc12 | > 10 µM | 0.6 µM | Activity (Mus musculus [2]; time 60.0 min): inactive
5 | Cc1ccc(-c2cc(C(F)(F)F)nn2-c2ccc(S(N)(=O)=O)cc2)cc1 [CELECOXIB] | – | – | Activity (Mus musculus [4]): 33%; Activity (Mus musculus [2]; time 60 min, 1 h): 62%
6 | CCOC(=O)[C@H](OCc1cnnn1[C@@H](Cc1ccc(O)cc1)C(=O)OC)[C@@H](OCc1cnnn1[C@@H](Cc1ccc(O)cc1)C(=O)OC)C(=O)OCC | > 10 µM | 0.15 µM | Activity (Mus musculus [2]; time 60.0 min): inactive
7 | COC(=O)[C@H](Cc1c[nH]c2ccccc12)n1nncc1COc1ccc2ccccc2c1-c1c(OCc2cnnn2[C@@H](Cc2c[nH]c3ccccc23)C(=O)OC)ccc2ccccc12 | 90 µM | 1 µM | –
8 | CC1(C)Cc2c(-c3ccccc3)c(-c3ccc(Cl)cc3)c(CC(=O)O)n2C1 [LICOFELONE] | 0.21 µM | 0.18 µM | –
9 | CCOC(=O)Cn1nncc1COc1ccc2ccccc2c1-c1c(OCc2cnnn2CC(=O)OCC)ccc2ccccc12 | 70 µM | 11 µM | –
10 | O=C1NC(=O)C(=Cc2cn(C[C@H](O)COc3cc(O)c4c(=O)cc(-c5ccccc5)oc4c3)c3ccccc23)C(=O)N1 | 0.34 µM | 0.0015 µM | –
11 | CCOC(=O)[C@H](O)[C@@H](OCc1cnnn1[C@@H](CO)C(=O)OC)C(=O)OCC | 110 µM | 14 µM | –
12 | CCOC(=O)[C@H](OCc1cnnn1[C@H](Cc1ccc(O)cc1)C(=O)OC)[C@@H](OCc1cnnn1[C@@H](Cc1ccc(O)cc1)C(=O)OC)C(=O)OCC | > 10 µM | 0.14 µM | –
13 | CCOC(=O)Cn1nncc1CO[C@@H](C(=O)OCC)[C@@H](O)C(=O)OCC | 95 µM | 6 µM | –
14 | COc1ccc(-n2nc(CCC(=O)N(C)O)cc2-c2ccc(Cl)cc2)cc1 [TEPOXALIN] | – | 0.15 µM | –
15 | O=C(O)[C@H](OCc1cnnn1[C@@H](Cc1ccccc1)C(=O)O)[C@@H](OCc1cnnn1[C@@H](Cc1ccccc1)C(=O)O)C(=O)O | – | 0.5 µM | Activity (Mus musculus [2]; time 60.0 min): inactive
16 | COC(=O)[C@H](Cc1ccccc1)n1nncc1COc1ccc2ccccc2c1-c1c(OCc2cnnn2[C@@H](Cc2ccccc2)C(=O)OC)ccc2ccccc12 | 150 µM | 3 µM | –
17 | COC(=O)[C@H](CO)n1nncc1COc1ccc2ccccc2c1-c1c(OCc2cnnn2[C@@H](CO)C(=O)OC)ccc2ccccc12 | 86 µM | 6 µM | –
18 | COc1cc(-c2cc(C(=O)CCCOc3ccc4ccc(=O)oc4c3)nn2-c2ccccc2)cc(OC)c1OC | 53.1 µM | 0.87 µM | –
19 | CCOC(=O)[C@H](O)[C@@H](OCc1cnnn1[C@@H](Cc1ccccc1)C(=O)OC)C(=O)OCC | 55 µM | 8 µM | –
20 | COc1ccc2c(c1)c(CC(=O)O)c(C)n2C(=O)c1ccc(Cl)cc1 [INDOMETHACIN] | – | – | Activity (Mus musculus [5]): 30%; Activity [6]: 0.9 ng/mL; Activity (Mus musculus [7]): 55%
21 | CCOC(=O)[C@H](OCc1cnnn1[C@@H](Cc1c[nH]c2ccccc12)C(=O)OC)[C@@H](OCc1cnnn1[C@@H](Cc1c[nH]c2ccccc12)C(=O)OC)C(=O)OCC | > 10 µM | 0.45 µM | Activity (Mus musculus [2]; time 60.0 min): inactive
22 | CCOC(=O)[C@H](O)[C@@H](OCc1cnnn1[C@@H](Cc1ccc(O)cc1)C(=O)OC)C(=O)OCC | 80 µM | 12 µM | –
23 | CC(c1cc2ccccc2s1)N(O)C(N)=O (configuration not stated) [ZILEUTON] | – | 0.3 µM | –
24 | Cc1ccc(S(=O)(=O)n2cc(C(=O)C(=O)N[C@H](C(=O)NCC(=O)O)c3c[nH]c4ccccc34)c3ccccc32)cc1 | 12.9 µM | 0.08 µM | –
